Experimental data pooled from the literature.
Each line is one published result; the experiments were not run side by side.
PIK3CB: Phosphatidylinositol 4,5-bisphosphate 3-kinase catalytic subunit beta isoform (PIK3CB, Homo sapiens, UniProt P42338)

Compound	target	test	setting	endpoint	result
Cc1nc(NC(=O)N2CCC[C@H]2C(N)=O)sc1-c1ccnc(C(C)(C)C(F)(F)F)c1	PIK3CB	enzyme activity, inhibitor, ADP detection	10 µM	inhibition	82.9%
CCCCC(=O)Nc1ccc(-c2ccc3ncn(CCC)c(=O)c3c2)cn1	PIK3CB	binding, competition with immobilised ligand	0.5 µM	remaining binding	100%
CC#CC(=O)N1CCC[C@H]1c1nc(-c2ccc(C(=O)Nc3ccccn3)cc2)c2c(N)nccn12	PIK3CB	enzyme activity, inhibitor	1 µM	inhibition	0%
Cc1ccc(NC(=O)c2ccnc(C(F)(F)F)c2)cc1-c1cc(OCCO)nc(N2CCOCC2)c1	PIK3CB	binding	1 µM	remaining binding	100%
C1=C/COCc2cc(ccc2OCCN2CCCC2)Nc2nccc(n2)-c2cccc(c2)COC/1	PIK3CB	binding	0.1 µM	remaining binding	98%
C=CC(=O)N1CCC[C@@H](n2nc(-c3ccc(Oc4ccccc4)cc3)c3c(N)ncnc32)C1	PIK3CB	enzyme activity, inhibitor	1 µM	inhibition	2%
CN1CCN(C(=O)c2ccc(NC(=O)Nc3ccc(N(C)c4ccnc(Nc5ccc(CS(C)(=O)=O)cc5)n4)cc3)cc2)CC1	PIK3CB	binding	1 µM	remaining binding	100%
CC(C)S(=O)(=O)c1ccc2nccc(Nc3ccc4sc(C5CCCC5)nc4c3)c2c1	Phosphatidylinositol 4,5-bisphosphate 3-kinase catalytic subunit beta isoform, with p85 (PIK3CB, Homo sapiens, UniProt P42338)	enzyme activity, inhibitor	1 µM	activity vs control	97%
